# Active and inactive are the calls of the source. No cut-off for these calls is given here.
# How the values were obtained:
# LNCaP [1] = experiment: Cytotoxicity against human LNCAP cells after 24 hrs by WST-1 assay; assay type: functional, cell-based
# Method in brief: (§1)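 Dark cytotoxicity (no light exposure) by WST-1 tetrazolium-to-formazan conversion reflecting metabolic activity; compounds tested at concentrations up to 50 μM for 24, 48 or 72 h; IC50 taken as concentration giving 50% inhibition of cell viability.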
# LNCaP [2] = experiment: Cytotoxicity against human LNCAP cells after 48 hrs by WST-1 assay; assay type: functional, cell-based; method in brief: as §1
# LNCaP [3] = experiment: Cytotoxicity against human LNCAP cells after 72 hrs by WST-1 assay; assay type: functional, cell-based; method in brief: as §1
# [4] = Cytotoxicity against human PC3 cells after 24 hrs by WST-1 assay; assay type: functional, cell-based; conditions: PC-3, 24 h; method in brief: as §1
# [5] = Cytotoxicity against human PC3 cells after 48 hrs by WST-1 assay; assay type: functional, cell-based; conditions: PC-3, 48 h; method in brief: as §1
# [6] = Cytotoxicity against human PC3 cells after 72 hrs by WST-1 assay; assay type: functional, cell-based; conditions: PC-3, 72 h; method in brief: as §1
# C2C12 [7] = experiment: Cytotoxicity against mouse C2C12 cells after 24 hrs by WST-1 assay; assay type: functional, cell-based; conditions: C2C12, 24 h; method in brief: as §1
# C2C12 [8] = experiment: Cytotoxicity against mouse C2C12 cells after 48 hrs by WST-1 assay; assay type: functional, cell-based; conditions: C2C12, 48 h; method in brief: as §1
# C2C12 [9] = experiment: Cytotoxicity against mouse C2C12 cells after 72 hrs by WST-1 assay; assay type: functional, cell-based; conditions: C2C12, 72 h; method in brief: as §1
# U2OS [10] = experiment: Cytotoxicity against human U2OS cells after 24 hrs by WST-1 assay; assay type: functional, cell-based; method in brief: as §1
# U2OS [11] = experiment: Cytotoxicity against human U2OS cells after 48 hrs by WST-1 assay; assay type: functional, cell-based; method in brief: as §1
# U2OS [12] = experiment: Cytotoxicity against human U2OS cells after 72 hrs by WST-1 assay; assay type: functional, cell-based; method in brief: as §1
# MCF7 [13] = experiment: Cytotoxicity against human MCF7 cells after 24 hrs by WST-1 assay; assay type: functional, cell-based; conditions: MCF7, 24 h; method in brief: as §1
# MCF7 [14] = experiment: Cytotoxicity against human MCF7 cells after 48 hrs by WST-1 assay; assay type: functional, cell-based; conditions: MCF7, 48 h; method in brief: as §1
# MCF7 [15] = experiment: Cytotoxicity against human MCF7 cells after 72 hrs by WST-1 assay; assay type: functional, cell-based; conditions: MCF7, 72 h; method in brief: as §1
# [16] = Cytotoxicity against human MIAPaCa2 cells after 24 hrs by WST-1 assay; assay type: functional, cell-based; conditions: MIA PaCa-2, 24 h; method in brief: as §1
# [17] = Cytotoxicity against human MIAPaCa2 cells after 48 hrs by WST-1 assay; assay type: functional, cell-based; conditions: MIA PaCa-2, 48 h; method in brief: as §1
# [18] = Cytotoxicity against human MIAPaCa2 cells after 72 hrs by WST-1 assay; assay type: functional, cell-based; conditions: MIA PaCa-2, 72 h; method in brief: as §1
# HT-29 [19] = experiment: Cytotoxicity against human HT-29 cells after 24 hrs by WST-1 assay; assay type: functional, cell-based; conditions: HT-29, 24 h; method in brief: as §1
# HT-29 [20] = experiment: Cytotoxicity against human HT-29 cells after 48 hrs by WST-1 assay; assay type: functional, cell-based; conditions: HT-29, 48 h; method in brief: as §1
# HT-29 [21] = experiment: Cytotoxicity against human HT-29 cells after 72 hrs by WST-1 assay; assay type: functional, cell-based; conditions: HT-29, 72 h; method in brief: as §1
# [22] = Cytotoxicity against rat peritoneal cells assessed as reduction in cell viability at 10 uM after 24 hrs by WST-1 assay; assay type: cell-based
# PC-3 = experiment: Induction of LPS-induced NO production in human PC3 cells at 40 uM after 24 hrs using DAR-2 probe by fluorescence assay; assay type: functional, cell-based
# Method in brief: (§2)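 NO in living cells (PC-3, LNCaP, MCF-7, U-2 OS) was imaged by fluorescence microscopy with the NO-specific red-emitting probe DAR-2 after compound stimulation.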
# LNCaP [23] = experiment: Induction of LPS-induced NO production in human LNCAP cells at 40 uM after 24 hrs using DAR-2 probe by fluorescence assay; assay type: functional, cell-based; method in brief: as §2
# MCF7 [24] = experiment: Induction of LPS-induced NO production in human MCF7 cells at 40 uM after 24 hrs using DAR-2 probe by fluorescence assay; assay type: functional, cell-based; method in brief: as §2
# U2OS [25] = experiment: Induction of LPS-induced NO production in human U2OS cells at 40 uM after 24 hrs using DAR-2 probe by fluorescence assay; assay type: functional, cell-based; method in brief: as §2
# [26] = Cellular uptake in Endoplasmic reticulum of human U2OS cells at 1 uM after 1 hr by fluorescence microscopy; assay type: ADME, cell-based
# Method in brief: (§3)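 Live-cell fluorescence microscopy of cells exposed to Bodipy-labelled conjugates at 1 μM for 1 h. ER was co-stained with ER-Tracker Blue-White DPX (100 nM, 20 min) to check colocalisation. A Bodipy dye-only stain served as control.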
# [27] = Cellular uptake in Endoplasmic reticulum of human PC3 cells at 1 uM after 1 hr by fluorescence microscopy; assay type: ADME, cell-based; conditions: pc-3, 1 h; method in brief: as §3
# [28] = Cellular uptake in Endoplasmic reticulum of human LNCAP cells at 1 uM after 1 hr by fluorescence microscopy; assay type: ADME, cell-based; method in brief: as §3
# [29] = Cellular uptake in Endoplasmic reticulum of human HeLa cells at 1 uM after 1 hr by fluorescence microscopy; assay type: ADME, cell-based; method in brief: as §3
smiles,measurement,setting,value
C/C=C(/C)C(=O)O[C@@H]1C[C@H]2C(=C1C)[C@@H]1OC(=O)[C@@](C)(O)[C@@]1(O)[C@@H](OC(=O)[C@@H](C)CC)C[C@]2(C)OC(C)=O,IC50,LNCaP [1],3.4 µM
same,IC50,LNCaP [2],0.5 µM
same,IC50,LNCaP [3],0.4 µM
same,IC50,[4],9.6 µM
same,IC50,[5],1.3 µM
same,IC50,[6],0.5 µM
same,IC50,C2C12 [7],4 µM
same,IC50,C2C12 [8],1 µM
same,IC50,C2C12 [9],0.3 µM
same,IC50,U2OS [10],12.5 µM
same,IC50,U2OS [11],0.2 µM
same,IC50,U2OS [12],0.7 µM
same,IC50,MCF7 [13],0.2 µM
same,IC50,MCF7 [14],2.5 µM
same,IC50,MCF7 [15],2.1 µM
same,IC50,[16],17.4 µM
same,IC50,[17],6 µM
same,IC50,[18],1.5 µM
same,IC50,HT-29 [19],41.4 µM
same,IC50,HT-29 [20],9.8 µM
same,IC50,HT-29 [21],9.5 µM
same,Activity,[22],65%
same,Activity,PC-3,Active
same,Activity,LNCaP [23],Active
same,Activity,MCF7 [24],Active
same,Activity,U2OS [25],Active
same,Drug uptake,[26],Active
same,Drug uptake,[27],Active
same,Drug uptake,[28],Active
same,Drug uptake,[29],Active

# Source: ChEMBL document CHEMBL3352255, “Tailor-made fluorescent trilobolide to study its biological relevance” (J Med Chem, 2014)
